Reference: ChEMBL document CHEMBL1641427, “Arylsulfanyl pyrazolones block mutant SOD1-G93A aggregation. Potential application for the treatment of amyotrophic lateral sclerosis” (Bioorg Med Chem, 2011)
≈ marks a conversion by molar mass, not a printed value.

How the values were obtained:
[1] = Inhibition of SOD1 G93A mutant aggregation in rat PC12 cells by cytotoxicity protection assay; assay type: cell-based; conditions: PC-12
[2] = (§1) Ratio of permeability from basolateral to apical side to apical to basolateral side in human Caco2 cells; assay type: ADME, cell-based; conditions: Caco-2
In short: (§2)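 Caco-2 cells were seeded on collagen-coated inserts and differentiated for 3 weeks, fed every 2 days. The donor side received 50 μM compound in HBSS with 10 mM HEPES and 1.98 g/L glucose, apical at pH 6.5 and basolateral at pH 7.4, for 2 h. Apical 100 μM Lucifer yellow checked monolayer integrity (<1%/2 h). Papp = dQ/dt/(C0·A), and the ratio is Papp(B→A)/Papp(A→B).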

Plasma = experiment: Half life of the compound in mouse plasma at 5 uM; assay type: ADME, cell-free
In short: (§3)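 Samples taken at 15 s and at 10, 20, 40 and 60 min, precipitated with acetonitrile containing haloperidol internal standard, then LC-MS/MS. Plasma/PBS response ratio fitted to a first-order exponential (1/Y weighting); T1/2 = ln2/k. PBS half-life from its own exponential fit.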

[3] = Aqueous solubility of the compound; assay type: physicochemical; conditions: buffer
In short: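 DMSO stock 3-fold serially diluted at 100× final, then diluted into PBS to 1% DMSO final. Incubated 1 h at room temperature, inspected visually for precipitate and read at 450 nm. Solubility limit is the highest concentration neither cloudy nor above background absorbance (visual only for coloured compounds).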

Caco-2 [4] = experiment: (§4) Permeability from apical to basolateral side of human Caco2 cells after 2 hrs; assay type: ADME, cell-based; conditions: caco-2, 2 h; in short: as §2
[5] = Stability of the compound in PBS assessed as compound remaining after 60 mins; assay type: physicochemical; conditions: read-out: Stability; in short: as §3
Caco-2 [6] = experiment: (§5) Permeability from basolateral to apical side of human Caco2 cells after 2 hrs; assay type: ADME, cell-based; conditions: caco-2, 2 h; in short: as §2
[7] = Half life in human microsome by LC-MS/MS analysis; assay type: ADME; conditions: microsomes
[8] = Half life in mouse microsome by LC-MS/MS analysis; assay type: ADME, microsomes; conditions: for t1/2: microsomes
[9] = Intrinsic clearance in mouse microsome by LC-MS/MS analysis; assay type: ADME; conditions: mouse microsomes
[10] = Intrinsic clearance in mouse microsome by LC-MS/MS analysis in presence of NADPH; assay type: ADME; conditions: mouse microsomes
Plasma (Homo sapiens) [11] = experiment: Ratio of AUC of compound to 4-ethylidene-1H-pyrazol-5(4H)-ones in human serum at 0.01 ug/ml plasma concentration
Mus musculus [12] = experiment: Plasma area ratio in Tg6799 mouse at 1 mg/kg, ip after 10 mins by LC-MS/MS analysis; assay type: ADME, organism-based; set-up: dose 1 mg/kg, route intraperitoneal; conditions: in vivo
In short: (§6)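 Female Tg6799 mice (B6/SJL background), n=3, given 1 mg/kg i.p. in 60% PBS/40% DMSO (100 μL per 10 g) and killed at 10 min. Plasma collected by centrifugation. Brain PBS-perfused via left ventricle, excised, weighed and homogenized in acetonitrile with internal standard. Analyte measured by LC-MS/MS as ratio to internal standard; plasma in μg/mL, brain in μg/g. Brain/plasma ratio computed after μM conversion assuming brain density 1 g/mL. Mean ± SD.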

Plasma (Homo sapiens) [13] = experiment: Ratio of AUC of compound to 4-ethylidene-1H-pyrazol-5(4H)-ones in human serum at 0.50 ug/ml plasma concentration
Plasma (Homo sapiens) [14] = experiment: Ratio of AUC of compound to 4-ethylidene-1H-pyrazol-5(4H)-ones in human serum at 0.10 ug/ml plasma concentration
Mus musculus [15] = experiment: Brain area ratio in Tg6799 mouse at 1 mg/kg, ip after 10 mins by LC-MS/MS analysis; assay type: ADME, organism-based; set-up: dose 1 mg/kg, route intraperitoneal; conditions: in vivo; in short: as §6
[16] = Ratio of drug level in brain to plasma in Tg6799 mouse at 1 mg/kg, ip after 10 mins by LC-MS/MS analysis; assay type: ADME, organism-based; set-up: dose 1 mg/kg, route intraperitoneal; in short: as §6
[17] = Drug level in Tg6799 mouse brain measured per gram of tissue at 1 mg/kg, ip after 10 mins by LC-MS/MS analysis; assay type: ADME, organism-based; set-up: dose 1 mg/kg, route intraperitoneal; conditions: read-out: Drug uptake; in short: as §6
[18] = Drug level in Tg6799 mouse plasma at 1 mg/kg, ip after 10 mins by LC-MS/MS analysis; assay type: ADME, organism-based; set-up: dose 1 mg/kg, route intraperitoneal; conditions: read-out: Drug uptake; in short: as §6
[19] = Ratio of AUC of compound to 4-ethylidene-1H-pyrazol-5(4H)-ones in pig brain at 0.05 ug/ml brain extract concentration; assay type: ADME, tissue-based, Sus scrofa; conditions: in vivo
In short: (§7)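 Brain standards: analyte added to pig brain pieces (300–500 mg) with acetonitrile and internal standard at final 0.05, 0.10, 0.5 and 1.0 μg/mL (1 mL total). Homogenized, then 20 μL aliquot run by LC-MS/MS. Analyte/internal standard response taken. Triplicate.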

[20] = Ratio of AUC of compound to 4-ethylidene-1H-pyrazol-5(4H)-ones in pig brain at 1 ug/ml brain extract concentration; assay type: ADME, tissue-based, Sus scrofa; conditions: in vivo; in short: as §7
[21] = Ratio of AUC of compound to 4-ethylidene-1H-pyrazol-5(4H)-ones in pig brain at 0.50 ug/ml brain extract concentration; assay type: ADME, tissue-based, Sus scrofa; conditions: in vivo; in short: as §7
Plasma (Homo sapiens) [22] = experiment: Ratio of AUC of compound to 4-ethylidene-1H-pyrazol-5(4H)-ones in human serum at 0.05 ug/ml plasma concentration
Brain = experiment: Effect of compound on Tg6799 mouse brain weight at 1 mg/kg, ip after 10 mins; assay type: ADME, organism-based; set-up: dose 1 mg/kg, route intraperitoneal; conditions: in vivo
[23] = Ratio of AUC of compound to 4-ethylidene-1H-pyrazol-5(4H)-ones in pig brain at 0.10 ug/ml brain extract concentration; assay type: ADME, tissue-based, Sus scrofa; conditions: in vivo; in short: as §7
Caco-2 [24] = experiment: as §1; assay type: ADME, cell-based; in short: as §2
[25] = as §4; assay type: ADME, cell-based, Caco-2; conditions: Caco-2; in short: as §2
[26] = as §5; assay type: ADME, cell-based, Caco-2; conditions: Caco-2; in short: as §2

| Structure (SMILES) | EC50 [1] [µM] | other results |
| --- | --- | --- |
| O=C1NN=C(CSc2ccccc2)/C1=C/c1ccccc1 | > 32 |  |
| O=c1cc(CSc2ccccc2)[nH][nH]1 | 10.1 |  |
| O=c1cc(CSc2ccc(Cl)cc2)[nH][nH]1 | 1.93 |  |
| Cn1[nH]c(CSc2ccc(Cl)cc2)cc1=O | 5.4 |  |
| O=c1cc(CSc2ccc(Cl)cc2)[nH]n1-c1ccccc1 | 3.46 |  |
| CC(C)(C)c1ccc(SCc2cc(=O)[nH][nH]2)cc1 | 2.31 |  |
| O=c1cc(CSc2ccc([N+](=O)[O-])cc2)[nH][nH]1 | 2.4 |  |
| COc1ccc(SCc2cc(=O)[nH][nH]2)cc1 | 1.81 |  |
| O=c1cc(CSc2ccc(-c3ccccc3)cc2)[nH][nH]1 | 4.06 |  |
| O=c1cc(CSc2ccc(F)cc2)[nH][nH]1 | 3.44 |  |
| O=c1cc(CSc2ccc(Br)cc2)[nH][nH]1 | 1.8 |  |
| Cc1cc(SCc2cc(=O)[nH][nH]2)c(Cl)cc1Cl | 0.55 | efflux ratio [2]: 0.1; t1/2 (Plasma): 16 min; solubility [3]: 56 µM (≈ 16.2 µg/mL); Papp (Caco-2 [4]): 4.7 ×10⁻⁶ cm/s; remaining at 1 h [5]: 100%; Papp (Caco-2 [6]): 0.46 ×10⁻⁶ cm/s; t1/2 [7]: 39 min; t1/2 [8]: 13 min |
| Cc1cc(SCc2cc(=O)[nH][nH]2)c(C)cc1Cl | 0.4 | CLint scaled [9]: 63 mL/min/kg; CLint scaled [10]: 242 mL/min/kg; Ratio AUC (Plasma (Homo sapiens) [11]): 0.068; Ratio (Mus musculus [12]): 0; Ratio AUC (Plasma (Homo sapiens) [13]): 1.58; Ratio AUC (Plasma (Homo sapiens) [14]): 0.637; Ratio (Mus musculus [15]): 0; Ratio [16]: 0.19; concentration at 10 min [17]: 360 ng/g; concentration at 10 min [18]: 1960 ng/mL; Ratio AUC [19]: 0.148; Ratio AUC [20]: 2.48; Ratio AUC [21]: 1.11; Ratio AUC (Plasma (Homo sapiens) [22]): 0.304; t1/2 [8]: 15 min; Activity (Brain): 0.399 g; Ratio AUC [23]: 0.268 |
| O=c1cc(CSc2ccccc2Cl)[nH][nH]1 | 3.05 |  |
| O=c1cc(CSc2cccc(Cl)c2)[nH][nH]1 | 1.11 |  |
| O=c1cc(CSc2ccc(Cl)cc2Cl)[nH][nH]1 | 1.15 |  |
| O=c1cc(CSc2ccc(Cl)c(Cl)c2)[nH][nH]1 | 1.89 |  |

| Structure (SMILES) | EC50 [1] [µM] | other results |
| --- | --- | --- |
| O=c1cc(CSc2c(Cl)cccc2Cl)[nH][nH]1 | 0.95 |  |
| O=c1cc(CSc2cc(Cl)cc(Cl)c2)[nH][nH]1 | 0.17 |  |
| Cc1cc(SCC2=NNC(=O)/C2=C\N(C)C)c(Cl)cc1Cl | 0.9 | CLint scaled [9]: 135 mL/min/kg; CLint scaled [10]: 924 mL/min/kg; half-life ([8]; mouse microsomes): 4 min |
| Cc1cc(SCC2=NNC(=O)/C2=C\N(C)C)c(C)cc1Cl | 5.3 |  |
| Cc1ccc(SCc2cc(=O)n(-c3nc(C)cc(C)n3)[nH]2)cc1 | 3.5 |  |
| Cc1ccc(SCc2cc(=O)[nH][nH]2)cc1 | 2 |  |
| Cc1ccc(SCC2=NN(c3ccccc3)C(=O)/C2=C\c2ccc(-c3cccc(C(F)(F)F)c3)o2)cc1 | 4.1 |  |
| O=c1cc(CSc2nnnn2-c2ccccc2)[nH]n1-c1ccccc1 | 6.6 |  |
| Cc1cc(C)nc(-n2[nH]c(CSc3nnc(C)s3)cc2=O)n1 | 6.7 |  |
| Cc1ccc(SCC2=NN(c3ccccc3)C(=O)/C2=C\C2=NCN=C2c2ccccc2)cc1 | 10 |  |
| Cc1nnc(SCc2cc(=O)n(-c3nc4ccccc4s3)[nH]2)s1 | 44 |  |
| O=C1/C(=C\c2ccc(-c3cccc(C(F)(F)F)c3)o2)C(CSc2ccccc2)=NN1c1ccccc1 | 35 |  |
| Cc1nnc(SCc2cc(=O)[nH][nH]2)s1 | 16 |  |
| O=c1cc(CSc2ccccn2)[nH][nH]1 | 46 |  |
| O=C1ON=C(CSc2ccccc2)/C1=C/c1ccccc1 | 165 |  |
| CNC(=C[N+](=O)[O-])NCCSCc1ccc(CN(C)C)o1 [RANITIDINE] |  | Ratio (Caco-2 [24]): 1; Papp A→B at 2 h [25]: 0.6 ×10⁻⁶ cm/s; Papp B→A at 2 h [26]: 0.6 ×10⁻⁶ cm/s |
| CC(=O)CC(c1ccccc1)c1c(O)c2ccccc2oc1=O (centres undefined) [WARFARIN] |  | CLint scaled [9]: 6 mL/min/kg |
